The source made the active and inactive calls. The calls are words filed in the database; no cut-off is given here.
Key:
NCI-H3122 = experiment: Antiproliferative activity against human NCI-H3122 cells after 72 hrs by CellTiter-Glo luminescent cell viability assay; assay type: functional, cell-based
KARPAS-299 = experiment: Antiproliferative activity against human KARPAS299 cells after 72 hrs by CellTiter-Glo luminescent cell viability assay; assay type: functional, cell-based
SU-DHL-1 = experiment: Antiproliferative activity against human SU-DHL1 cells after 72 hrs by CellTiter-Glo luminescent cell viability assay; assay type: functional, cell-based
[1] = molecular target: T1, ALK tyrosine kinase receptor (Homo sapiens, UniProt Q9UM73); experiment: Induction of ALK degradation in human KARPAS299 cells after 16 hrs by immunoblot method; assay type: cell-based
Summary of the method: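 H3122 and Karpas 299 cells were given a dose titration for 16 h. ALK and Aurora A were then read by immunoblot. DC50 was calculated from the titrations, two independent experiments.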

[2] = molecular target: T1, ALK tyrosine kinase receptor; experiment: Induction of ALK degradation in human NCI-H3122 cells at 250 nM after 4 hrs by immunoblot method; assay type: cell-based
Target sequence in this assay (Q9UM73 19-1620 limits assumed): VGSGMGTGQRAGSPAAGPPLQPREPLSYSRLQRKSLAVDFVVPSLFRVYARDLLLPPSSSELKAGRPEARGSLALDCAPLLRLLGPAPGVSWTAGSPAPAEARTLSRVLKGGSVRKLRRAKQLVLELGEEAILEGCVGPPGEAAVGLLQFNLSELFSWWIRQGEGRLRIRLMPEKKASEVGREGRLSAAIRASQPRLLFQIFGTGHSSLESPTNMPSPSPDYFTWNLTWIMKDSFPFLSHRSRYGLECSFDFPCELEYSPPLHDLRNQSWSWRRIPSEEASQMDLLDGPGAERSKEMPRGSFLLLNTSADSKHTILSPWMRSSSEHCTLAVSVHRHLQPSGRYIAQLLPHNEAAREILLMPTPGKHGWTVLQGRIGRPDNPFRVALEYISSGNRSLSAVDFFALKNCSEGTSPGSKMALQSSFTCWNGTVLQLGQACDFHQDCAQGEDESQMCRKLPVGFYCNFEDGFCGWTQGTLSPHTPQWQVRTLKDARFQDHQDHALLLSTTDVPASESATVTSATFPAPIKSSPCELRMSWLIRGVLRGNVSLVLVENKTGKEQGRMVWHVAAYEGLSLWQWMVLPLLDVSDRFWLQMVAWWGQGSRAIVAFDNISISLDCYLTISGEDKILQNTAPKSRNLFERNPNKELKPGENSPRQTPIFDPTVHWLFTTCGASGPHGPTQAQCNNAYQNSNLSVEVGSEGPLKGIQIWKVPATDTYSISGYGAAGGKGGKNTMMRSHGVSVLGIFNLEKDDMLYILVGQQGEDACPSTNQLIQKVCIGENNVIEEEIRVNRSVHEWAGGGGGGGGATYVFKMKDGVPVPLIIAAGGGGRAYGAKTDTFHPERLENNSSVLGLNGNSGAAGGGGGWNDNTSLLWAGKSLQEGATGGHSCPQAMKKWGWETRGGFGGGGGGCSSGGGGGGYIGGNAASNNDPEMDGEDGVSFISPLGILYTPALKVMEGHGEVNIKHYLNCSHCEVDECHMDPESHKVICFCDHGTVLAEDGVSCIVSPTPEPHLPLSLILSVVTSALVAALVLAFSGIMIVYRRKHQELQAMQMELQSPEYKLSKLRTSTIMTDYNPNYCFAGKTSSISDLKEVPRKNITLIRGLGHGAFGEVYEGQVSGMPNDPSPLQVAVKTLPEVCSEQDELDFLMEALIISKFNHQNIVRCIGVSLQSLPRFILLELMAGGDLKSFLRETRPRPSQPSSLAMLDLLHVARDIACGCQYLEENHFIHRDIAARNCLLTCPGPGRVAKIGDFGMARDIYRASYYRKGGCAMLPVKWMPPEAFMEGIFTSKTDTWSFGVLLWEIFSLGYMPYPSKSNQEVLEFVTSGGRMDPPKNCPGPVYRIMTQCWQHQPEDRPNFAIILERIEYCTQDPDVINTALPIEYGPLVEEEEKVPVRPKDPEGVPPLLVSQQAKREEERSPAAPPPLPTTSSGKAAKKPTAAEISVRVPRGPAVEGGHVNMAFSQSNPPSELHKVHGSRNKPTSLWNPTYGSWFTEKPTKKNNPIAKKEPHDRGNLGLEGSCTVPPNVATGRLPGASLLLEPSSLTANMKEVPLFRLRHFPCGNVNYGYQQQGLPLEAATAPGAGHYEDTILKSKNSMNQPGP

[3] = molecular target: T1, ALK tyrosine kinase receptor; experiment: Induction of ALK degradation in human KARPAS299 cells at 250 nM after 8 hrs by immunoblot method; assay type: cell-based
Target sequence in this assay (Q9UM73 19-1620 limits assumed): as above

[4] = molecular target: T1, ALK tyrosine kinase receptor; experiment: Induction of ALK degradation in human NCI-H3122 cells at 250 nM after 16 hrs in presence of proteasome inhibitor carfilzomib by immunoblot method; assay type: cell-based
Target sequence in this assay (Q9UM73 19-1620 limits assumed): as above

[5] = molecular target: T2, Aurora kinase A (Homo sapiens) (UniProt O14965); experiment: Induction of aurora A degradation in human KARPAS299 cells at 250 nM after 16 hrs in presence of […] inhibitor MLN4924 by immunoblot method; assay type: cell-based
T2 sequence (whole entry): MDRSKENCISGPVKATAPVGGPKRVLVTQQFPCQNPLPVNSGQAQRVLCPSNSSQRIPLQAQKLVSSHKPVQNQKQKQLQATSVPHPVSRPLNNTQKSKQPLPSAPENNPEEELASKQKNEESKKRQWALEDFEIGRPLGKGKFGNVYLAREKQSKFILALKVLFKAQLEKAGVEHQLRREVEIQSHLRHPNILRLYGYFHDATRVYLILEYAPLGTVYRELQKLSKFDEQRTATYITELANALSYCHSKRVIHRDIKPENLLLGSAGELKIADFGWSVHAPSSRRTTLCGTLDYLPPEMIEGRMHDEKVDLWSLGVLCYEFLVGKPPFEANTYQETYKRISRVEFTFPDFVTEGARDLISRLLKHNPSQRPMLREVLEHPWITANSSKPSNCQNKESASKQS

[6] = molecular target: T1, ALK tyrosine kinase receptor; experiment: Induction of ALK degradation in human KARPAS299 cells at 250 nM after 16 hrs in presence of ALK inhibitor TAE684 by immunoblot method; assay type: cell-based
Target sequence in this assay (Q9UM73 19-1620 limits assumed): as the sequence (Q9UM73 19-1620 limits assumed) above

Homo sapiens [7] = organism: Homo sapiens; experiment: Antiproliferative activity against human CHLA20 cells after 72 hrs by CellTiter-Glo luminescent cell viability assay; assay type: functional, cell-based
Homo sapiens [8] = organism: Homo sapiens; experiment: Antiproliferative activity against human CHLA20 cells after 72 hrs in presence of ABCB1 inhibitor tariquidar by CellTiter-Glo luminescent cell viability assay; assay type: functional, cell-based
Homo sapiens [9] = organism: Homo sapiens; experiment: Antiproliferative activity against human CHLA20 cells after 72 hrs in presence of ABCB1 shRNA by CellTiter-Glo luminescent cell viability assay; assay type: functional, cell-based
[10] = molecular target: T1, ALK tyrosine kinase receptor; experiment: Induction of ALK degradation in human CHLA20 cells at 100 nM after 16 hrs in presence of ABCB1 shRNA by immunoblot method; assay type: cell-based
Target sequence in this assay (Q9UM73 19-1620 limits assumed): as the sequence (Q9UM73 19-1620 limits assumed) above

[11] = molecular target: T1, ALK tyrosine kinase receptor; experiment: Induction of ALK degradation in human CHLA20 cells at 100 nM after 4 hrs in presence of ABCB1 inhibitor tariquidar by immunoblot method; assay type: cell-based
Summary of the method: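 CHLA20 cells were co-treated with 125 nM tariquidar, then treated with 100 nM compound over a time course. ALK was read by immunoblot.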
Target sequence in this assay (Q9UM73 19-1620 limits assumed): as the sequence (Q9UM73 19-1620 limits assumed) above

[12] = molecular target: T2, Aurora kinase A (Homo sapiens); experiment: Induction of aurora A degradation in human Kelly cells at 100 nM after 16 hrs in presence of proteasome inhibitor carfilzomib by immunoblot method; assay type: cell-based
Summary of the method: (§1)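 Cells were pre-treated for 2 h with DMSO, carfilzomib, MLN4924 or pomalidomide, then treated with compound for 16 h, with immunoblot read-out. CHLA20 cells also received 125 nM tariquidar throughout.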

[13] = molecular target: T2, Aurora kinase A (Homo sapiens); experiment: Induction of aurora A degradation in human Kelly cells at 100 nM after 16 hrs in presence of […] inhibitor MLN4924 by immunoblot method; assay type: cell-based; summary of the method: as §1
[14] = molecular target: T2, Aurora kinase A (Homo sapiens); experiment: Induction of aurora A degradation in human CHLA20 cells at 100 nM after 16 hrs in presence of pomalidomide and ABCB1 inhibitor tariquidar by immunoblot method; assay type: cell-based; summary of the method: as §1
[15] = molecular target: T1, ALK tyrosine kinase receptor; experiment: Induction of ALK degradation in human Kelly cells at 100 nM after 16 hrs in presence of pomalidomide by immunoblot method; assay type: cell-based
Summary of the method: (§2)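 Kelly cells were pre-treated for 2 h with DMSO, carfilzomib, MLN4924, pomalidomide, TAE684 or LDK378. Degrader treatment followed for 16 h, and ALK was read by immunoblot.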

[16] = molecular target: T1, ALK tyrosine kinase receptor; experiment: Induction of ALK degradation in human CHLA20 cells at 100 nM after 16 hrs in presence of pomalidomide and ABCB1 inhibitor tariquidar by immunoblot method; assay type: cell-based
Summary of the method: (§3)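 CHLA20 cells were kept with 125 nM tariquidar and pre-treated for 2 h with DMSO, carfilzomib, MLN4924, pomalidomide, TAE684 or LDK378. A 16 h degrader treatment followed, with immunoblot readout of ALK.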

[17] = molecular target: T1, ALK tyrosine kinase receptor; experiment: Induction of ALK degradation in human Kelly cells at 100 nM after 16 hrs in presence of ALK inhibitor TAE684 by immunoblot method; assay type: cell-based; summary of the method: as §2
[18] = molecular target: T1, ALK tyrosine kinase receptor; experiment: Induction of ALK degradation in human CHLA20 cells at 100 nM after 16 hrs in presence of ALK inhibitor TAE684 and ABCB1 inhibitor tariquidar by immunoblot method; assay type: cell-based; summary of the method: as §3
[19] = molecular target: T1, ALK tyrosine kinase receptor; experiment: Induction of ALK degradation in human Kelly cells at 100 nM after 16 hrs in presence of ALK inhibitor LDK378 by immunoblot method; assay type: cell-based; summary of the method: as §2
[20] = molecular target: T1, ALK tyrosine kinase receptor; experiment: Induction of ALK degradation in human CHLA20 cells assessed as decrease in ALK phosphorylation at Y1507 at 50 to 250 nM after 16 hrs in presence of ABCB1 inhibitor tariquidar by immunoblot method; assay type: cell-based
Summary of the method: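 CHLA20 neuroblastoma cells (ABCB1-high) were co-treated with 125 nM tariquidar throughout. They were dose-titrated for 16 hours and read by immunoblot.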

[21] = molecular target: T1, ALK tyrosine kinase receptor; experiment: Induction of ALK degradation in human Kelly cells at 100 nM after 4 hrs by immunoblot method; assay type: cell-based
Summary of the method: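 Kelly cells were treated with 100 nM compound for varying times and lysed at each time point. ALK levels were read by immunoblot.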

[22] = molecular target: Focal adhesion kinase 1 (Homo sapiens) (UniProt Q05397); experiment: Induction of PTK2 degradation in human KARPAS299 cells at 0.01 to 1 uM after 16 hrs by immunoblot method; assay type: cell-based
Sequence of Focal adhesion kinase 1 (Homo sapiens) (Q05397 2-1052 limits assumed): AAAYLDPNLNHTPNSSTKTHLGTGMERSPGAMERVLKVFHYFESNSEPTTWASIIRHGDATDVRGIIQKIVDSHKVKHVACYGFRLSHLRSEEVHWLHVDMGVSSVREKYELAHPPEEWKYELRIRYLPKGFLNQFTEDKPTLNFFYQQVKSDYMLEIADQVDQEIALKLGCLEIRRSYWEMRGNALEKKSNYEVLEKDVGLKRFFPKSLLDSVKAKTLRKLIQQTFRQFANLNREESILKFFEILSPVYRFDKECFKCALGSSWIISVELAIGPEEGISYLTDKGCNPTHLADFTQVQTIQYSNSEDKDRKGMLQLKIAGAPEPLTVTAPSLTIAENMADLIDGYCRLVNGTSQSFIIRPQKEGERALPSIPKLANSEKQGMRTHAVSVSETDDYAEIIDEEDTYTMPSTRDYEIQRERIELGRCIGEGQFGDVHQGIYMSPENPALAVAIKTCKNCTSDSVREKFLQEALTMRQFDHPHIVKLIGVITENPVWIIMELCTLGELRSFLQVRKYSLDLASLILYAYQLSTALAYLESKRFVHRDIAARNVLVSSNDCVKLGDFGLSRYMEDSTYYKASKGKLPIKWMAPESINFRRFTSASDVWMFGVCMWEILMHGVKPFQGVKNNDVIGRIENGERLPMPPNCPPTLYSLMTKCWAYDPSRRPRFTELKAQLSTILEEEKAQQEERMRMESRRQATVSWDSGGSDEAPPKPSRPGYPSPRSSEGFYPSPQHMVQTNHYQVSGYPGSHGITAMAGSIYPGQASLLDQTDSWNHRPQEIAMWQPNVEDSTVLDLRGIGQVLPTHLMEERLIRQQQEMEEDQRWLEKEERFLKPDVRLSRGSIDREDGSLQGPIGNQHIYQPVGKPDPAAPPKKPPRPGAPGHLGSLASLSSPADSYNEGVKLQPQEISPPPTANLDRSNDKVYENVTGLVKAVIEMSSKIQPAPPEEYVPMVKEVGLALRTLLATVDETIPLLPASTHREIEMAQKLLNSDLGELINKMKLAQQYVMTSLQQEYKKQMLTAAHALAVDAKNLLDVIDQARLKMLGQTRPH

[23] = molecular target: Focal adhesion kinase 1 (Homo sapiens) (UniProt Q05397); experiment: Induction of PTK2 degradation in human Kelly cells at 10 to 160 nM after 16 hrs by immunoblot method; assay type: cell-based
[24] = molecular target: Tyrosine-protein kinase Fer (Homo sapiens) (UniProt P16591); experiment: Induction of FER degradation in human NCI-H3122 cells at 250 nM measured over 2 to 16 hrs by immunoblot method; assay type: cell-based
Sequence of Tyrosine-protein kinase Fer (Homo sapiens) (P16591 whole entry, looked up): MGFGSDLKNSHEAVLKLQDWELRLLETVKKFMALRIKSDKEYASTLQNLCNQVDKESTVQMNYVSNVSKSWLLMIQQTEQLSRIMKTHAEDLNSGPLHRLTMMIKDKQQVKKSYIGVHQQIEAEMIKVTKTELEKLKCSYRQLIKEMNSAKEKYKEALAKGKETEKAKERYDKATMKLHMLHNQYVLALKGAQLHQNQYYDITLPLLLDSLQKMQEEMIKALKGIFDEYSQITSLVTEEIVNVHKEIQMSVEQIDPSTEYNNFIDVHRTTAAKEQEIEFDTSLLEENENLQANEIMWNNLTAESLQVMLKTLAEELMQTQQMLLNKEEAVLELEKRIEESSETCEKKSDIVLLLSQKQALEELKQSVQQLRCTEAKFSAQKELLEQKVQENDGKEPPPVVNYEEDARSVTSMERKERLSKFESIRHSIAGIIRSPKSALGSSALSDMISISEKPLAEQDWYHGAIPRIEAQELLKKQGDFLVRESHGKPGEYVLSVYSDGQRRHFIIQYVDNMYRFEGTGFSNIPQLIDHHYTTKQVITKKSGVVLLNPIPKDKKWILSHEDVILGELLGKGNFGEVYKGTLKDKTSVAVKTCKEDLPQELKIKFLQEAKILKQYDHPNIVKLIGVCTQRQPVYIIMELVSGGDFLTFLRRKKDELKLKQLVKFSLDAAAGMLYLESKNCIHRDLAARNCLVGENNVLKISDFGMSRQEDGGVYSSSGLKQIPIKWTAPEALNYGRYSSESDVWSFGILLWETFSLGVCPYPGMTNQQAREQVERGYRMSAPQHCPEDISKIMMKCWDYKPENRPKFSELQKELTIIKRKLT

[25] = molecular target: Ribosomal protein S6 kinase alpha-1 (Homo sapiens) (UniProt Q15418); experiment: Induction of RPS6KA1 degradation in human NCI-H3122 cells at 250 nM measured over 2 to 16 hrs by immunoblot method; assay type: cell-based
Sequence of Ribosomal protein S6 kinase alpha-1 (Homo sapiens) (Q15418 whole entry): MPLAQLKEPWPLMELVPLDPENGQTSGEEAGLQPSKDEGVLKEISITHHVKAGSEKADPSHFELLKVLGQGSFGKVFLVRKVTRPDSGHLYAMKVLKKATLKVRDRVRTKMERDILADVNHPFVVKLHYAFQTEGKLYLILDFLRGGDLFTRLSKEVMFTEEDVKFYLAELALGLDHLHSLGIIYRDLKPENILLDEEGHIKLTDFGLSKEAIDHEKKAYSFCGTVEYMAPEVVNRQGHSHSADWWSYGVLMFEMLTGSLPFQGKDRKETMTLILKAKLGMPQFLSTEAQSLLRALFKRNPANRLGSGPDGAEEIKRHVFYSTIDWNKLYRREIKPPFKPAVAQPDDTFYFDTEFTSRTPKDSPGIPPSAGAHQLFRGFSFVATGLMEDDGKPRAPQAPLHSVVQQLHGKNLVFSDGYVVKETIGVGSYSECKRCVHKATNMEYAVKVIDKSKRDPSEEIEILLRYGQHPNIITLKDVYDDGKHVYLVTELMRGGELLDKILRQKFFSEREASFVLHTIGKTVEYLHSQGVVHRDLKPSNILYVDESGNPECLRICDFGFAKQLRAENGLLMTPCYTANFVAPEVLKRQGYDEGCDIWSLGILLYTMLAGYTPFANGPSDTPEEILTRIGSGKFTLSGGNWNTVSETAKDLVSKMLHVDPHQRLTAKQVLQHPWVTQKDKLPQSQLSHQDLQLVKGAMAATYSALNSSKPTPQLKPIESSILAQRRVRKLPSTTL

Structure (SMILES)	Activity (NCI-H3122)	Activity (KARPAS-299)	Activity (SU-DHL-1)	DC50 [1] [nM]	Activity [2]	Activity [3]	Activity [4]	Activity [5]	Activity [6]	Activity (Homo sapiens [7])	Activity (Homo sapiens [8])	Activity (Homo sapiens [9])	Activity [10]	Activity [11]	Activity [12]	Activity [13]	Activity [14]	Activity [15]	Activity [16]	Activity [17]	other results
Cc1cc(Nc2ncc(Cl)c(Nc3ccccc3S(=O)(=O)C(C)C)n2)c(OC(C)C)cc1C1CCN(CCOCCOCCNC(=O)CNc2cccc3c2C(=O)N(C2CCC(=O)NC2=O)C3=O)CC1 (stereo unspecified)	Active	Active	Active	40	Active	Active	inactive	inactive	inactive	inactive	Active	Active	Active	Active	inactive	inactive	inactive	inactive	inactive	inactive	Activity [18]: inactive; Activity [19]: inactive; Activity [20]: Active; Activity [21]: inactive; Activity [22]: Active; Activity [23]: Active; Activity [24]: Active; Activity [25]: Active
COc1cc(N2CCN(CCOCCOCCNC(=O)CNc3cccc4c3C(=O)N(C3CCC(=O)NC3=O)C4=O)CC2)ccc1Nc1ncc(Cl)c(Nc2ccccc2S(=O)(=O)C(C)C)n1 (stereo unspecified)	Active	Active	Active	180	Active	Active	inactive	inactive	inactive	inactive	Active	Active	Active	Active	inactive	inactive	inactive	inactive	inactive	inactive	Activity [18]: inactive; Activity [19]: inactive; Activity [20]: Active; Activity [21]: inactive; Activity [22]: Active; Activity [23]: Active; Activity [24]: Active; Activity [25]: Active
